Results from ChEMBL document CHEMBL4184147, “Polyphenolic Phytochemicals in Cancer Prevention and Therapy: Bioavailability versus Bioefficacy” (J Med Chem, 2017).

Key:
[1] = tested on: Lipid bilayer; experiment: Induction of DOPC/n-decane bilayer property changes assessed as concentration required to double gramicidin-induced quencher influx rate by […]
[2] = tested on: SK-MEL-2; experiment: Cytotoxicity against human SK-MEL-2 cells assessed as cell viability at 41 uM after 48 hrs by MTT assay; assay type: functional; settings: SK-MEL-2, 48 h, read-out: Activity
[3] = tested on: MDA-MB-231; experiment: Cytotoxicity against human MDA-MB-231 cells assessed as decrease in cell viability after 48 hrs by trypan blue exclusion and LDH release; settings: MDA-MB-231, 48 h
[4] = tested on: T47D; experiment: Cytotoxicity against human T47D cells assessed as cell viability at 41 uM after 48 hrs by MTT assay; assay type: functional; settings: read-out: Activity
[5] = tested on: PANC-1; experiment: Cytotoxicity against human PANC1 cells assessed as cell viability at 41 uM after 48 hrs by MTT assay; assay type: functional; settings: PANC-1, 48 h, read-out: Activity
[6] = tested on: LN-229; experiment: Cytotoxicity against human LN229 cells assessed as cell viability at 41 uM after 48 hrs by MTT assay; assay type: functional; settings: LN-229, 48 h, read-out: Activity
[7] = tested on: Mus musculus; experiment: Tmax in mouse at 100 mg/kg, po by HPLC method; assay type: ADME, organism-based; settings: in vivo
Summary of the method: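 Given orally in a self-microemulsifying delivery system (60% surfactant, emulsifier OP:Cremophor EL 1:1; 30% PEG 400 cosurfactant; 10% ethyl oleate oil), total volume no more than 100 μL. Plasma levels measured by previously described methods.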

[8] = tested on: A549; experiment: Cytotoxicity against human A549 cells assessed as decrease in cell viability after 48 hrs by trypan blue exclusion and LDH release; settings: A549, 48 h
[9] = Cytotoxicity against human MML1 cells assessed as cell viability at 41 uM after 48 hrs by MTT assay; assay type: functional; settings: read-out: Activity
[10] = tested on: U-87 MG; experiment: Cytotoxicity against human U87 cells assessed as decrease in cell viability after 48 hrs by trypan blue exclusion and LDH release
[11] = tested on: Mus musculus; experiment: Cmax in mouse at 100 mg/kg, po by HPLC method; assay type: ADME, organism-based; set-up: dose 100 mg/kg, route oral; settings: in vivo
Summary of the method: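 For oral dosing, polyphenol was dissolved in a self-microemulsifying delivery system: 60% surfactant (emulsifier OP:Cremophor EL 1:1), 30% cosurfactant (PEG 400) and 10% oil (ethyl oleate). Total volume given was never above 100 μL. Plasma levels were quantified by previously described methods.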

[12] = tested on: T47D; experiment: Cytotoxicity against human T47D cells assessed as decrease in cell viability after 48 hrs by trypan blue exclusion and LDH release
[13] = tested on: NCI-H460; experiment: Cytotoxicity against human NCI-H460 cells assessed as decrease in cell viability after 48 hrs by MTT assay; assay type: functional, cell-based; settings: NCI-H460, 48 h
[14] = tested on: U-87 MG; experiment: Cytotoxicity against human U87 cells assessed as cell viability at 41 uM after 48 hrs by MTT assay; assay type: functional, U-87MG ATCC; settings: read-out: Activity
[15] = tested on: COLO 201; experiment: Cytotoxicity against human COLO201 cells assessed as decrease in cell viability after 48 hrs by trypan blue exclusion and LDH release; settings: COLO 201, 48 h
[16] = tested on: MDA-MB-231; experiment: Cytotoxicity against human MDA-MB-231 cells assessed as cell viability at 41 uM after 48 hrs by MTT assay; assay type: functional; settings: MDA-MB-231, 48 h, read-out: Activity
[17] = Cmax in mouse at 10 mg/kg, iv by LC-MS/MS method; assay type: ADME, organism-based; set-up: dose 10 mg/kg, route intravenous; settings: in vivo
Summary of the method: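 Mouse iv dosing used polyphenol dissolved in DMSO:ethanol (2:1), with total injected volume never above 30 μL. Plasma levels were measured by previously described methods.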

[18] = tested on: NCI-H460; experiment: Cytotoxicity against human NCI-H460 cells assessed as cell viability at 41 uM after 48 hrs by MTT assay; assay type: functional; settings: NCI-H460, 48 h, read-out: Activity
[19] = Cytotoxicity against human MML1 cells assessed as decrease in cell viability after 48 hrs by MTT assay; assay type: functional, cell-based
[20] = tested on: COLO 201; experiment: Cytotoxicity against human COLO201 cells assessed as cell viability at 41 uM after 48 hrs by MTT assay; assay type: functional; settings: COLO 201, 48 h, read-out: Activity
[21] = Plasma concentration in mouse at 10 mg/kg, iv at 60 mins by LC-MS/MS method; assay type: ADME, organism-based
Summary of the method: (§1)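 For IV dosing, compound dissolved in DMSO:ethanol (2:1), total volume no more than 30 μL. For oral dosing, compound given in a self-microemulsifying delivery system (60% surfactant, emulsifier OP:Cremophor EL 1:1; 30% PEG 400; 10% ethyl oleate), total volume no more than 100 μL. Plasma levels measured by previously described methods.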

[22] = tested on: LN-229; experiment: Cytotoxicity against human LN229 cells assessed as decrease in cell viability after 48 hrs by trypan blue exclusion and LDH release; settings: LN-229, 48 h
[23] = tested on: BXPC-3; experiment: Cytotoxicity against human BxPC3 cells assessed as cell viability at 41 uM after 48 hrs by MTT assay; assay type: functional; settings: BXPC-3, 48 h, read-out: Activity
[24] = tested on: HT-29; experiment: Cytotoxicity against human HT-29 cells assessed as decrease in cell viability after 48 hrs by trypan blue exclusion and LDH release; settings: HT-29, 48 h
[25] = tested on: SK-MEL-2; experiment: Cytotoxicity against human SK-MEL-2 cells assessed as decrease in cell viability after 48 hrs by MTT assay; assay type: functional, cell-based; settings: SK-MEL-2, 48 h
[26] = tested on: A549; experiment: Cytotoxicity against human A549 cells assessed as cell viability at 41 uM after 48 hrs by MTT assay; assay type: functional; settings: A549, 48 h, read-out: Activity
[27] = tested on: PANC-1; experiment: Cytotoxicity against human PANC1 cells assessed as decrease in cell viability after 48 hrs by MTT assay; assay type: functional, cell-based; settings: PANC-1, 48 h
[28] = Plasma concentration in mouse at 100 mg/kg, po at 60 mins by LC-MS/MS method; assay type: ADME, organism-based; summary of the method: as §1
[29] = tested on: BXPC-3; experiment: Cytotoxicity against human BxPC3 cells assessed as decrease in cell viability after 48 hrs by MTT assay; assay type: functional, cell-based; settings: BXPC-3, 48 h
[30] = tested on: HT-29; experiment: Cytotoxicity against human HT-29 cells assessed as cell viability at 41 uM after 48 hrs by MTT assay; assay type: functional; settings: HT-29, 48 h, read-out: Activity

SMILES: COc1cc(/C=C/C(=O)CC(=O)/C=C/c2ccc(O)c(OC)c2)ccc1O [CURCUMIN]
- Activity [1]: 8.6 µM
- viability at 41 µM [2]: 97%
- IC50 [3]: 12 µM
- viability at 41 µM [4]: 88%
- viability at 41 µM [5]: 99%
- viability at 41 µM [6]: 91%
- Tmax [7]: 15 min
- IC50 [8]: 18 µM
- viability at 41 µM [9]: 105%
- IC50 [10]: 16 µM
- Cmax [11]: 27 µM
- IC50 [12]: 19 µM
- IC50 [13]: 15 µM
- viability at 41 µM [14]: 92%
- IC50 [15]: 18 µM
- viability at 41 µM [16]: 90%
- Cmax [17]: 81 µM
- viability at 41 µM [18]: 95%
- IC50 [19]: 19 µM
- viability at 41 µM [20]: 81%
- concentration at 1 h [21]: < 1 µM
- IC50 [22]: 15 µM
- viability at 41 µM [23]: 102%
- IC50 [24]: 14 µM
- IC50 [25]: 36 µM
- viability at 41 µM [26]: 96%
- IC50 [27]: 53 µM
- concentration at 1 h [28]: < 1 µM
- IC50 [29]: 29 µM
- viability at 41 µM [30]: 83%
